PMC7655718 (The Journal of antibiotics, 2020)
In brackets after ≈: the same amount, converted by molar mass. Where two headings read alike, the source gives them in different places.

What was measured:
[1] = tested on: S. epidermidis 700296 (Se); test: MIC, microdilution with resazurin; assay type: cell-based; conditions: Staphylococcus epidermidis, read-out: MIC Se
In short: (§1)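 Compounds dissolved in DMSO at 2 mg/mL. Overnight blood-agar colonies were suspended in PBS to 0.5 McFarland, then diluted in Mueller Hinton broth to about 1x10^6 cfu/mL with resazurin (1:1000 of 0.1% w/v stock). Twofold DMSO dilutions were added 1:40, giving 50 to 0.4 μg/mL at 2.5% DMSO. Incubation was 35 °C for 16-20 h. Blue/non-turbid wells counted as inhibited, pink/turbid as grown.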

[2] = tested on: A. baumannii ATCC 19606 (type strain, Ab06); test: MIC and MBC; assay type: cell-based, Acinetobacter baumannii; conditions: Acinetobacter baumannii
In short: as §1

[3] = tested on: B. subtilis ATCC 6623 (Bs); test: MIC, microdilution with resazurin; assay type: cell-based, Bacillus subtilis; conditions: Bacillus subtilis, ATCC6623, read-out: MIC Bs
[4] = tested on: S. aureus ATCC 25923 (Sa23); test: MIC, microdilution with resazurin; assay type: cell-based; conditions: Staphylococcus aureus, ATCC25923, read-out: MIC Sa23
In short: as §1

[5] = tested on: S. aureus ATCC 33592 (Sa92); test: MIC, microdilution with resazurin; assay type: cell-based; conditions: Staphylococcus aureus, ATCC33592, read-out: MIC Sa92
In short: as §1

[6] = tested on: S. aureus BAA-2312 (Sa12); test: MIC, microdilution with resazurin; assay type: cell-based; conditions: Staphylococcus aureus, BAA2312, read-out: MIC Sa12
In short: as §1

[7] = tested on: tested Gram-positive bacterial strains; test: MIC, text summary over tested Gram-positive strains; assay type: cell-based
[8] = tested on: A. baumannii ATCC 747 (Ab47); test: MIC, microdilution with resazurin; assay type: cell-based, Acinetobacter baumannii; conditions: Acinetobacter baumannii, ATCC747, read-out: MIC Ab47
In short: as §1

[9] = tested on: S. aureus ATCC 700699 (Sa99); test: MIC, microdilution with resazurin; assay type: cell-based; conditions: Staphylococcus aureus, ATCC700699, read-out: MIC Sa99
In short: as §1

[10] = tested on: S. aureus ATCC 33591 (Sa91); test: MIC, microdilution with resazurin; assay type: cell-based; conditions: Staphylococcus aureus, ATCC33591, read-out: MIC Sa91
In short: as §1

[11] = tested on: S. aureus ATCC 25923 biofilm formation; test: Biofilm inhibition assay; assay type: cell-based, Staphylococcus aureus; conditions: 2xMIC, MIC and 0.5xMIC concentrations, 24 hours
In short: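 Blood-agar culture was suspended in PBS (0.5 McFarland), then diluted 1:100 in yeast extract casamino acid broth (about 1x10^6 cfu/mL). Compound at 2xMIC, MIC and 0.5xMIC was added before biofilm formation, in triplicate, with broth-only and bacteria+DMSO controls. Incubation was 35 °C for 24 h. Wells were PBS-washed, dried, stained with 0.1% crystal violet, solubilised in 33% acetic acid and read at 620 nm. % inhibition = [1−(ODcompound−ODbroth)/(ODdmso−ODbroth)]×100, from mean and SD.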

A. baumannii ATCC 19606 = test: Time kill assay; assay type: cell-based, Acinetobacter baumannii; conditions: 4xMIC
In short: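 Growth curves by optical density set the log phase. Log-phase bacteria (about 2 h shaking in Mueller Hinton broth II) were diluted in warm broth to about 3x10^6 cfu/mL. They were exposed to compound at 4xMIC (other multiples where indicated), in triplicate, at 35 °C. Colistin (A. baumannii) or vancomycin (S. aureus) and DMSO were included. Samples at 0, 2, 4, 6, 8, 10, 12 and 24 h were counted by drop plate on blood agar (18-24 h, 35 °C). Log cfu/mL was plotted against time.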

[12] = tested on: human embryonic kidney cell line (HEK293); test: Toxicity against HEK293 cell line; assay type: cell-based

Row | Compound | MIC [1] [µg/mL] | MIC ([2]; ATCC19606, read-out: MIC Ab06) [µg/mL] | MIC [3] [µg/mL] | MIC [4] [µg/mL] | MIC [5] [µg/mL] | MIC [6] [µg/mL] | MIC ([7]; Staphylococcus aureus, read-out: MIC value against S. aureus strains) [µg/mL] | MIC [8] [µg/mL] | MIC [9] [µg/mL] | MIC [10] [µg/mL] | MIC ([7]; read-out: MIC value as low as) [µg/mL] | inhibition of biofilm formation [11] | antimicrobial activity against the tested strains [7] | time kill effect (A. baumannii ATCC 19606; 24 hours at 35 °C) | increase in log10 cfu/mL of the bacterial population (A. baumannii ATCC 19606; through 24 hours) [fold] | MBC ([2]; ATCC19606) [µg/mL] | MIC ([2]; ATCC19606) [µg/mL] | toxicity for HEK293 [12]
1 | O=C(O)c1ccc(-n2cc(/C=N/Nc3ccccc3)c(-c3ccc4ccccc4c3)n2)cc1 [Compound 6] | 25 (≈ 57.8 µM) | > 50 | 25 (≈ 57.8 µM) | 25 (≈ 57.8 µM) | 12.5 (≈ 28.9 µM) | 25 (≈ 57.8 µM) | 25 (≈ 57.8 µM) | > 50 | 12.5 (≈ 28.9 µM) | > 25 | – | – | – | – | – | – | – | –
2 | CN(/N=C/c1cn(-c2ccc(C(=O)O)cc2)nc1-c1ccc2ccccc2c1)c1ccccc1 [Compound 7] | > 50 | > 50 | > 50 | > 50 | 1.56 (≈ 3.49 µM) | > 50 | – | > 50 | 1.56 (≈ 3.49 µM) | > 50 | – | – | – | – | – | – | – | –
3 | O=C(O)c1ccc(-n2cc(/C=N/N(c3ccccc3)c3ccccc3)c(-c3ccc4ccccc4c3)n2)cc1 [Compound 8] | 1.56 (≈ 3.07 µM) | > 50 | 12.5 (≈ 24.6 µM) | 1.56 (≈ 3.07 µM) | 1.56 (≈ 3.07 µM) | 3.12 (≈ 6.14 µM) | – | > 50 | 1.56 (≈ 3.07 µM) | 3.12 (≈ 6.14 µM) | ≥ 1.56 | very effective | – | – | – | – | – | –
4 | O=C(O)c1ccc(-n2cc(/C=N/N(Cc3ccccc3)c3ccccc3)c(-c3ccc4ccccc4c3)n2)cc1 [Compound 9] | 3.12 (≈ 5.98 µM) | > 50 | 25 (≈ 47.8 µM) | 3.12 (≈ 5.98 µM) | 1.56 (≈ 2.99 µM) | 3.12 (≈ 5.98 µM) | – | > 50 | 1.56 (≈ 2.99 µM) | 1.56 (≈ 2.99 µM) | ≥ 1.56 | – | – | – | – | – | – | –
5 | Cc1ccc(N/N=C/c2cn(-c3ccc(C(=O)O)cc3)nc2-c2ccc3ccccc3c2)cc1 [Compound 11] | 25 (≈ 56 µM) | > 50 | 25 (≈ 56 µM) | 25 (≈ 56 µM) | 12.5 (≈ 28 µM) | 25 (≈ 56 µM) | – | > 50 | 6.25 (≈ 14 µM) | 25 (≈ 56 µM) | – | – | reduced the potency drastically | – | – | – | – | –
6 | CCc1ccccc1N/N=C/c1cn(-c2ccc(C(=O)O)cc2)nc1-c1ccc2ccccc2c1 [Compound 12] | > 25 | > 50 | 25 (≈ 54.3 µM) | 25 (≈ 54.3 µM) | 12.5 (≈ 27.1 µM) | 25 (≈ 54.3 µM) | – | > 50 | 12.5 (≈ 27.1 µM) | 25 (≈ 54.3 µM) | – | – | reduced the potency drastically | – | – | – | – | –
7 | COc1ccc(N/N=C/c2cn(-c3ccc(C(=O)O)cc3)nc2-c2ccc3ccccc3c2)cc1 [Compound 13] | > 25 | > 50 | > 25 | > 25 | 25 (≈ 54.1 µM) | > 25 | – | > 50 | 12.5 (≈ 27 µM) | 25 (≈ 54.1 µM) | – | – | reduced the potency drastically | – | – | – | – | –
8 | O=C(O)c1ccc(-n2cc(/C=N/Nc3ccc(Cl)cc3)c(-c3ccc4ccccc4c3)n2)cc1 [Compound 16] | 6.25 (≈ 13.4 µM) | 3.12 (≈ 6.69 µM) | 12.5 (≈ 26.8 µM) | 6.25 (≈ 13.4 µM) | 3.12 (≈ 6.69 µM) | 6.25 (≈ 13.4 µM) | – | 6.25 (≈ 13.4 µM) | 1.56 (≈ 3.34 µM) | 12.5 (≈ 26.8 µM) | – | – | – | bacteriostatic effect | ≤ 2 | 50 (≈ 107 µM) | 3.12 (≈ 6.69 µM) | –
9 | O=C(O)c1ccc(-n2cc(/C=N/Nc3c(F)c(F)c(F)c(F)c3F)c(-c3ccc4ccccc4c3)n2)cc1 [Compound 24] | > 50 | > 50 | 1.56 (≈ 2.99 µM) | 3.12 (≈ 5.98 µM) | 0.78 (≈ 1.49 µM) | > 50 | – | > 50 | 0.78 (≈ 1.49 µM) | > 50 | ≥ 0.78 | – | – | – | – | – | – | selective toxicity for bacterial cells
10 | N#Cc1ccc(N/N=C/c2cn(-c3ccc(C(=O)O)cc3)nc2-c2ccc3ccccc3c2)cc1 [Compound 26] | > 50 | > 50 | > 50 | > 50 | > 50 | > 50 | – | > 50 | > 50 | > 50 | – | – | eliminated the activity | – | – | – | – | –
11 | O=C(O)c1ccc(-n2cc(/C=N/Nc3ccc([N+](=O)[O-])cc3)c(-c3ccc4ccccc4c3)n2)cc1 [Compound 27] | > 50 | > 50 | > 50 | > 50 | > 50 | > 50 | – | > 50 | > 50 | > 50 | – | – | eliminated the activity | – | – | – | – | –
12 | O=C(O)c1ccc(N/N=C/c2cn(-c3ccc(C(=O)O)cc3)nc2-c2ccc3ccccc3c2)cc1 [Compound 28] | > 50 | > 50 | > 50 | > 50 | > 50 | > 50 | – | > 50 | > 50 | > 50 | – | – | eliminated the activity | – | – | – | – | –
13 | CN(C)/N=C/c1cn(-c2ccc(C(=O)O)cc2)nc1-c1ccc2ccccc2c1 [Compound 29] | > 25 | > 50 | > 25 | > 25 | > 25 | > 50 | – | > 50 | 25 (≈ 65 µM) | > 50 | – | – | did not show any activity | – | – | – | – | –
14 | O=C(O)c1ccc(-n2cc(/C=N/N3CCCCC3)c(-c3ccc4ccccc4c3)n2)cc1 [Compound 30] | > 25 | > 50 | 25 (≈ 58.9 µM) | > 25 | 25 (≈ 58.9 µM) | > 50 | – | > 50 | 25 (≈ 58.9 µM) | > 25 | – | – | failed to show any remarkable antimicrobial activity | – | – | – | – | –
15 | CN1CCN(/N=C/c2cn(-c3ccc(C(=O)O)cc3)nc2-c2ccc3ccccc3c2)CC1 [Compound 31] | > 50 | > 50 | > 50 | > 50 | > 50 | > 50 | – | > 50 | > 50 | > 50 | – | – | failed to show any remarkable antimicrobial activity | – | – | – | – | –
16 | O=C(O)c1ccc(-n2cc(/C=N/n3cnnc3)c(-c3ccc4ccccc4c3)n2)cc1 [Compound 32] | > 50 | > 50 | > 50 | > 50 | > 50 | > 50 | – | > 50 | > 50 | > 50 | – | – | failed to show any remarkable antimicrobial activity | – | – | – | – | –
17 | O=C(O)c1ccc(-n2cc(/C=N/NC3=NCCN3)c(-c3ccc4ccccc4c3)n2)cc1 [Compound 33] | > 50 | > 50 | > 50 | > 50 | > 50 | > 50 | – | > 50 | > 50 | > 50 | – | – | failed to show any remarkable antimicrobial activity | – | – | – | – | –
18 | COC(=O)N/N=C/c1cn(-c2ccc(C(=O)O)cc2)nc1-c1ccc2ccccc2c1 [Compound 34] | > 50 | > 50 | > 50 | > 50 | > 50 | > 50 | – | > 50 | > 50 | > 50 | – | – | failed to show any remarkable antimicrobial activity | – | – | – | – | –
